This is an account of results in ChEMBL document CHEMBL4414678, “Structure Determination, Functional Characterization, and Biosynthetic Implications of Nybomycin Metabolites from a Mining Reclamation Site-Associated Streptomyces” (J Nat Prod, 2019).

In brackets after ≈: the same amount, converted by molar mass. Activity calls are given as the source filed them. No cut-off for these calls is given here. Starred links: 1 amine or outer side, 2 acyl side, 3 side chain; linkers in the order of their positions; H or OH if unused. Positions of bridges follow the written chain, without caps; N, C: chain ends. Non-standard residues stand in square brackets, D forms with d. Residues, ends and D or L forms follow the SMILES beside them. Chains are numbered I, II in the order given. Actinocin(1to9) = Cc1c2oc3c(C)ccc(C(=O)[*:2])c3nc-2c(C(=O)[*:1])c(N)c1=O; NMeV = CN[C@H](C(=O)O)C(C)C; Sar = CNCC(=O)O

Series [1] relates to Bacillus subtilis. The experiment in a line: Antibacterial activity against Bacillus subtilis ATCC 6633 after 16 to 48 hrs. The format is functional. An outline of the steps: (§1)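 MIC determined against each bacterial strain after 16–48 h incubation, in triplicate. DMSO vehicle was the negative control, and kanamycin and ampicillin were the positive controls.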
Series [2] has as its system PC-3. Nature of the series: Antiproliferative activity against human PC3 cells assessed as reduction in cell viability after 72 hrs by alamar blue assay. The format is functional, cell-based. The note with it: PC-3, 72 h. An outline of the steps:
(§2)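 Cancer cell viability measured after 72 h exposure, in triplicate, and EC50/IC50 derived. DMSO served as the negative control. Positive controls were actinomycin D at 20 μM and H2O2 at 2 mM, each taken as 0% viable cells.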

The test system of series [3] is Mycolicibacterium aurum. Nature of the series: Antibacterial activity against Mycobacterium aurum ATCC 23366 after 16 to 48 hrs. The format is functional. The method in brief:
as §1

The target of series [4] is Eukaryotic translation initiation factor 4E-binding protein 1 (Homo sapiens) (UniProt Q13541). Nature of the series: Inhibition of 4E-BP1 phosphorylation in human HCT116 cells at 1 uM after 6 hrs by Western blot analysis. The format is cell-based. An outline of the steps: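 HCT116 cells treated for 6 h with compound at 1 or 2 μM, or with DMSO as negative control. Lysates analysed by Western blot for phosphorylated 4E-BP1 alongside related proteins.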

For series [5], the system named is Staphylococcus aureus. The experiment in a line: Antibacterial activity against Staphylococcus aureus ATCC 6538 after 16 to 48 hrs. It counts as functional. An outline of the steps: as §1
Series [6] relates to Escherichia coli. Nature of the series: Antibacterial activity against Escherichia coli ATCC 12435 after 16 to 48 hrs. The format is functional. An outline of the steps: as §1
Series [7] concerns Saccharomyces cerevisiae. Nature of the series: Antifungal activity against Saccharomyces cerevisiae ATCC 204508 after 16 to 48 hrs. It counts as functional. An outline of the steps:
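MIC determined against the S. cerevisiae strain after 16–48 h incubation, in triplicate. DMSO vehicle was the negative control and amphotericin B the positive control.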

The subject of series [8] is A549. The experiment in a line: Antiproliferative activity against human A549 cells assessed as reduction in cell viability after 72 hrs by alamar blue assay. The format is functional, cell-based. The settings on record: A549, 72 h. The method in brief:
as §2

For series [9], the system named is Salmonella enterica. The experiment in a line: Antibacterial activity against Salmonella enterica ATCC 10708 after 16 to 48 hrs. It counts as functional. The method in brief: as §1
The subject of series [10] is Micrococcus luteus. Nature of the series: Antibacterial activity against Micrococcus luteus ATCC 15307 after 16 to 48 hrs. The format is functional. An outline of the steps:
as §1

In series [11] the test system is Ambystoma mexicanum. The experiment in a line: Toxicity in axolotl embryo at 1 uM after 7 days by tail regeneration assay. The format is organism-based. The settings on record: in vivo, 168 h. An outline of the steps: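 Axolotl embryos (Ambystoma Genetic Stock Center) had the tail amputated and were exposed to 1 μM compound. Regeneration, judged by a rounded tail tip, was scored at 7 days post-amputation. DMSO vehicle was the negative control and geldanamycin the positive control.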

Series [12] deals with PC-3. The experiment in a line: Antiproliferative activity against human PC3 cells assessed as cell viability at 20 uM after 72 hrs by alamar blue assay relative to control. The settings on record: PC-3, 72 h, read-out: Activity. The format is functional.
Series [13] relates to A549. Nature of the series: Antiproliferative activity against human A549 cells assessed as cell viability at 20 uM after 72 hrs by alamar blue assay relative to control. It counts as functional. The note with it: A549, 72 h, read-out: Activity.

Eukaryotic translation initiation factor 4E-binding protein 1 (Homo sapiens), sequence (Q13541 whole entry): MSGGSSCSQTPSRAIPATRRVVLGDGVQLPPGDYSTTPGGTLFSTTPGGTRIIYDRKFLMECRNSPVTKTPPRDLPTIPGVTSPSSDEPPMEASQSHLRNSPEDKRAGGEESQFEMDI

With `Cc1cc(=O)[nH]c2c1C(=O)c1c(C)cc(=O)n(C)c1C2=O`, the MIC was 12 µM (≈ 3.41 µg/mL) in series [1]; above 24 µM in series [3]; 12 µM (≈ 3.41 µg/mL) in [5]; above 24 µM in series [6]; above 24 µM in series [7]; above 24 µM in series [9]. The molecule further registered an MIC in [10] of 12 µM (≈ 3.41 µg/mL). Besides, the EC50 in series [2] worked out at 0.15 µM; in series [8], 0.25 µM. Besides, the inhibition entry in [4] was “Active”.

`COC(=O)c1cc2cc3c(c(O)c2c(=O)o1)O[C@]1(CC3)Cc2c(O)c3c(c(O)c2O1)C(=O)C(OC)=CC3=O`: the MIC is 0.02 µM (≈ 0.0104 µg/mL) in [1]; 12 µM (≈ 6.27 µg/mL) in [3]; 0.075 µM (≈ 0.0392 µg/mL) in [5]; above 24 µM in [6]; 3 µM (≈ 1.57 µg/mL) in series [7]; above 24 µM in series [9]. Besides, the MIC in series [10] is 0.15 µM (≈ 0.0784 µg/mL). Moreover, the EC50 in series [2] and in [8] was above 100 µM throughout. Also, the Activity result in series [11] is recorded as “Non-Toxic”.

Consider `Cc1cc(=O)[nH]c2c(O)c3c(cc12)c(CO)cc(=O)n3C`, for which the MIC in [1], in series [3], in [5], in series [6], in series [7] and in [9] was above 24 µM each time. This molecule also gave an MIC in series [10] above 24 µM. The EC50 in [2] and in series [8] was above 100 µM each time.

Consider `Cc1cc(=O)n(C)c2c(O)c3c(cc12)c(C)cc(=O)n3C`, for which the MIC in series [1] is 6 µM (≈ 1.71 µg/mL); in [3], above 24 µM; in series [5], 12 µM (≈ 3.41 µg/mL); in series [6] it was above 24 µM; in series [7], above 24 µM; in series [9] it was above 24 µM. In series [10], this molecule had an MIC of 12 µM (≈ 3.41 µg/mL). The EC50 in series [2] turned out to be 1.14 µM; in series [8], 15.2 µM.

As for `Cc1cc(=O)n2c3c(c4c(cc13)c(CO)cc(=O)n4C)OC2`, the MIC in series [1] was 12 µM (≈ 3.58 µg/mL); in series [3] it was above 24 µM; in [5] it was above 24 µM; in series [6], above 24 µM; in series [7], above 24 µM; in [9], above 24 µM. In series [10], this molecule came in with an MIC of 12 µM (≈ 3.58 µg/mL). Besides, the EC50 in [2] and in [8] was above 100 µM throughout.

In turn, `C[C@@H]1[C@H](O)[C@@H](C)/C=C/C=C/C=C/C=C/C=C/C=C/C=C/[C@H](O[C@@H]2O[C@H](C)[C@@H](O)[C@H](N)[C@@H]2O)C[C@@H]2O[C@](O)(C[C@@H](O)C[C@@H](O)[C@H](O)CC[C@@H](O)C[C@@H](O)CC(=O)O[C@H]1C)C[C@H](O)[C@H]2C(=O)O` [AMPHOTERICIN B] came in with a minimal inhibitory concentration (MIC) in [7] of 2 µM (≈ 1.85 µg/mL).

Turning to `COC(=O)c1cc2cc(CCc3cc4c(o3)C(=O)c3c(O)c(OC)cc(OC)c3C4=O)c(O)c(O)c2c(=O)o1`, the MIC in series [1] was 0.4 µM (≈ 0.215 µg/mL); in series [3] it was above 24 µM; in series [5], 3 µM (≈ 1.61 µg/mL); in [6], above 24 µM; in series [7], above 24 µM; in series [9] it was above 24 µM. Moreover, 1.5 µM (≈ 0.805 µg/mL) was the least that counted as inhibitory in [10] (MIC). For the same molecule, the EC50 in series [2] and in [8] was above 100 µM each time.

Take `CC1(C)S[C@@H]2[C@H](NC(=O)[C@H](N)c3ccccc3)C(=O)N2[C@H]1C(=O)O` [AMPICILLIN]: the MIC in [5] is 12 µM (≈ 4.19 µg/mL); in [6], 25 µM (≈ 8.74 µg/mL); in series [9], 25 µM (≈ 8.74 µg/mL); in [10], 25 µM (≈ 8.74 µg/mL).

With `C/C=C/C=C/[C@H]1C[C@H](O)CCN1`, the MIC in [1], in series [3], in series [5], in series [6], in [7] and in series [9] was above 24 µM throughout. This molecule gave an MIC in series [10] above 24 µM. The EC50 in series [2] and in series [8] was above 100 µM throughout.

As for `COC(=O)c1cc2cc3c(c(O)c2c(=O)o1)O[C@]1(CC3)CC2=C(O1)C(=O)c1c(O)c(OC)cc(OC)c1C2=O`, the MIC in [1] was 12 µM (≈ 6.44 µg/mL); in series [3], above 24 µM; in series [5], 12 µM (≈ 6.44 µg/mL); in series [6], above 24 µM; in series [7], 12 µM (≈ 6.44 µg/mL); in series [9] it was above 24 µM. In series [10], this molecule had an MIC of 6 µM (≈ 3.22 µg/mL). The EC50 in series [2] and in series [8] was above 100 µM throughout.

On to `NC[C@H]1O[C@H](O[C@H]2[C@H](O)[C@@H](O[C@H]3O[C@H](CO)[C@@H](O)[C@H](N)[C@H]3O)[C@H](N)C[C@@H]2N)[C@H](O)[C@@H](O)[C@@H]1O` [KANAMYCIN], for which the MIC was found to be 2 µM (≈ 0.969 µg/mL) in series [1]; 7.5 µM (≈ 3.63 µg/mL) in series [5]; 7.5 µM (≈ 3.63 µg/mL) in series [6]; 14 µM (≈ 6.78 µg/mL) in [9]; 15 µM (≈ 7.27 µg/mL) in [10].

In the case of `Cc1cc(=O)n2c3c(c4c(cc13)c(C(=O)O)cc(=O)n4C)OC2`, the MIC in series [1], in [3], in series [5], in [6], in series [7] and in [9] was above 24 µM throughout. This molecule also returned an MIC in series [10] above 24 µM. The EC50 in series [2] and in [8] was above 100 µM throughout.

`CO[C@H]1/C=C/O[C@@]2(C)Oc3c(C)c(O)c4c(O)c(c(/C=N/N5CCN(C)CC5)c(O)c4c3C2=O)NC(=O)/C(C)=C\C=C\[C@H](C)[C@H](O)[C@@H](C)[C@@H](O)[C@@H](C)[C@H](OC(C)=O)[C@@H]1C` [RIFAMPIN]: the MIC in [3] was found to be 2 µM (≈ 1.65 µg/mL).

For `Cc1c2oc3c(C)ccc(C(=O)N[C@@H]4C(=O)N[C@H](C(C)C)C(=O)N5CCC[C@H]5C(=O)N(C)CC(=O)N(C)[C@@H](C(C)C)C(=O)O[C@@H]4C)c3nc-2c(C(=O)N[C@@H]2C(=O)N[C@H](C(C)C)C(=O)N3CCC[C@H]3C(=O)N(C)CC(=O)N(C)[C@@H](C(C)C)C(=O)O[C@@H]2C)c(N)c1=O` [DACTINOMYCIN] (I: T[dV]P[Sar][NMeV] / II: T[dV]P[Sar][NMeV]; ester I:1-I:C, II:1-II:C; linker I:N-II:N via Actinocin(1to9)), the viability at 20 µM in series [12] and in series [13] was 0% throughout.
